Source: ChEMBL document CHEMBL1124260, “Synthesis and antitumor activity of quaternary ellipticine glycosides, a series of novel and highly active antitumor agents” (1988)

Key:
Assay type in all cases: functional
Mus musculus [1] = assay: Antitumor activity against ip implanted L1210 leukemia in mouse after ip administration of 30 mg/kg for 5 days expressed as increase in mean life span; details: route intraperitoneal; for ILS at 30 mg/kg: Mus musculus, L1210, ip, 120 h; for ILS: 30 mg/kg
Method in brief: (§1)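 Drug was dissolved in 0.9% NaCl, diluted just before use and given ip once daily for 5 consecutive days, starting 24 h after transplant. ILS % = mean survival time of treated vs control mice, observed for 80 days.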

Mus musculus [2] = assay: Number of survivors out of 6 ip implanted L1210 leukemia mouse, tested after 80 days at 30 mg/kg; details: route intraperitoneal
Method in brief: (§2)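 Female BDF1 mice implanted ip with ascitic fluid holding 10^5 L1210 cells. Saline-dissolved drug given ip daily on days 1-5, starting 24 h after implant. Six mice per dose group, followed 80 days. Survivors/total counted at day 80; ILS % from mean survival time vs controls.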

Mus musculus [3] = assay: Number of survivors out of 6 ip implanted L1210 leukemia mouse tested after 80 days at 10 mg/kg; details: route intraperitoneal; method in brief: as §2
Mus musculus [4] = assay: Antitumor activity against ip implanted L1210 leukemia in mouse after ip administration of 10 mg/kg for 5 days expressed as increase in mean life span; details: route intraperitoneal; for ILS at 10 mg/kg: Mus musculus, L1210, ip, 120 h; for ILS: 10 mg/kg; method in brief: as §1
Mus musculus [5] = assay: Number of survivors out of 6 ip implanted L1210 leukemia mouse tested after 80 days at 20 mg/kg; details: route intraperitoneal; method in brief: as §2
Mus musculus [6] = assay: Antitumor activity against ip implanted L1210 leukemia in mouse after ip administration of 20 mg/kg for 5 days expressed as increase in mean life span; details: 120 h, route intraperitoneal; method in brief: as §1
Mus musculus [7] = assay: Antitumor activity against ip implanted L1210 leukemia in mouse after ip administration of 40 mg/kg for 5 days expressed as increase in mean life span; details: 120 h, route intraperitoneal; method in brief: as §1
Mus musculus [8] = assay: Number of survivors out of 6 ip implanted L1210 leukemia mouse tested after 80 days at 40 mg/kg; details: route intraperitoneal; method in brief: as §2
Mus musculus [9] = assay: Number of survivors out of 6 ip implanted L1210 leukemia mouse tested after 80 days at 5 mg/kg; details: route intraperitoneal; method in brief: as §2
Mus musculus [10] = assay: Antitumor activity against ip implanted L1210 leukemia in mouse after ip administration of 5 mg/kg for 5 days expressed as increase in mean life span; details: route intraperitoneal; for ILS at 5 mg/kg: Mus musculus, L1210, ip, 120 h; for ILS: 5 mg/kg; method in brief: as §1

## Br.CC(=O)[O-].Cc1c2cc[n+](C3O[C@H](C)[C@@H](O)[C@@H]3O)cc2c(C)c2c1[nH]c1ccc(O)cc12 (some centres not stated)
Mus musculus [1]
  ILS at 30 mg/kg: > 217%
Mus musculus [2]
  Cures: 1

## Cc1c2cc[n+](C3O[C@H](CO)[C@@H](O)[C@H]3O)cc2c(C)c2c1[nH]c1ccc(O)cc12.[Br-] (some centres not stated)
Mus musculus [1]
  ILS at 30 mg/kg: > 387%
Mus musculus [2]
  Cures: 2

## CC(=O)[O-].Cc1c2cc[n+]([C@@H]3O[C@H](CO)[C@@H](O)[C@@H]3O)cc2c(C)c2c1[nH]c1ccc(O)cc12
Mus musculus [1]
  ILS at 30 mg/kg: > 262%
Mus musculus [2]
  Cures: 1

## Cc1c2cc[n+]([C@H]3O[C@H](CO)[C@@H](O)[C@H]3O)cc2c(C)c2c1[nH]c1ccc(O)cc12.[Br-]
Mus musculus [3]
  Cures: 0
Mus musculus [4]
  ILS at 10 mg/kg: 138%

## Cc1c2cc[n+]([C@@H]3O[C@@H](C)[C@H](O)[C@H]3O)cc2c(C)c2c1[nH]c1ccc(O)cc12.[Cl-]
Mus musculus [2]
  Cures: 1

## Cc1c2cc[n+]([C@H]3O[C@H](CO)[C@@H](O)[C@@H]3O)cc2c(C)c2c1[nH]c1ccc(O)cc12.[Br-]
Mus musculus [3]
  Cures: 2
Mus musculus [5]
  Cures: 0
Mus musculus [4]
  ILS at 10 mg/kg: > 379%
Mus musculus [6]
  ILS at 20 mg/kg: 91%

## CC(=O)[O-].Cc1c2cc[n+]([C@H]3O[C@@H](CO)[C@H](O)[C@H]3O)cc2c(C)c2c1[nH]c1ccc(O)cc12
Mus musculus [1]
  ILS at 30 mg/kg: > 269%
Mus musculus [2]
  Cures: 1

## Cc1c2cc[n+]([C@@H]3O[C@H](C)[C@@H](O)[C@H]3O)cc2c(C)c2c1[nH]c1ccc(O)cc12.[Cl-]
Mus musculus [1]
  ILS at 30 mg/kg: > 230%
Mus musculus [2]
  Cures: 1

## Cc1c2cc[n+]([C@H]3O[C@@H](C)[C@H](O)[C@@H](O)[C@H]3O)cc2c(C)c2c1[nH]c1ccc(O)cc12.[Br-]
Mus musculus [7]
  ILS at 40 mg/kg: 78%
Mus musculus [8]
  Cures: 0

## COc1ccc2[nH]c3c(C)c4cc[n+](C5O[C@@H](C)[C@H](O)[C@@H](O)[C@H]5O)cc4c(C)c3c2c1.[Br-] (some centres not stated)
Mus musculus [1]
  ILS at 30 mg/kg: 56%
Mus musculus [2]
  Cures: 0

## Cc1c2cc[n+](C3O[C@@H](C)[C@H](O)[C@@H](O)[C@H]3O)cc2c(C)c2c1[nH]c1ccccc12.[Br-] (some centres not stated)
Mus musculus [7]
  ILS at 40 mg/kg: 40%
Mus musculus [8]
  Cures: 0

## Cc1c2cc[n+]([C@@H]3O[C@H](CO)[C@@H](O)[C@@H](O)[C@H]3O)cc2c(C)c2c1[nH]c1ccc(O)cc12.[Br-]
Mus musculus [3]
  Cures: 1
Mus musculus [4]
  ILS at 10 mg/kg: > 254%

## Cc1c2cc[n+]([C@H]3OC[C@@H](O)[C@@H](O)[C@@H]3O)cc2c(C)c2c1[nH]c1ccc(O)cc12.[Br-]
Mus musculus [5]
  Cures: 3
Mus musculus [6]
  ILS at 20 mg/kg: > 606%

## Cc1c2cc[n+]([C@@H]3O[C@H](C)[C@H](O)[C@H](O)[C@H]3O)cc2c(C)c2c1[nH]c1ccc(O)cc12.[Br-]
Mus musculus [1]
  ILS at 30 mg/kg: 124%
Mus musculus [2]
  Cures: 0

## COc1ccc2[nH]c3c(C)c4cc[n+]([C@@H]5O[C@H](C)[C@H](O)[C@H](O)[C@H]5O)cc4c(C)c3c2c1.[Br-]
Mus musculus [1]
  ILS at 30 mg/kg: 20%
Mus musculus [2]
  Cures: 0

## Cc1c2cc[n+]([C@@H]3O[C@H](C)[C@H](O)[C@H](O)[C@H]3O)cc2c(C)c2c1[nH]c1ccccc12.[Br-]
Mus musculus [1]
  ILS at 30 mg/kg: 20%
Mus musculus [2]
  Cures: 0

## CC(=O)N[C@@H]1[C@@H](O)[C@H](O)[C@@H](CO)O[C@H]1[n+]1ccc2c(C)c3[nH]c4ccc(O)cc4c3c(C)c2c1.[Cl-]
Mus musculus [1]
  ILS at 30 mg/kg: 39%
Mus musculus [2]
  Cures: 0

## Cc1c2cc[n+]([C@H]3OC[C@@H](O)[C@H](O)[C@@H]3O)cc2c(C)c2c1[nH]c1ccc(O)cc12.[Cl-]
Mus musculus [3]
  Cures: 4
Mus musculus [4]
  ILS at 10 mg/kg: > 651%

## CC(=O)N[C@@H]1[C@@H](O)[C@@H](O)[C@@H](CO)O[C@H]1[n+]1ccc2c(C)c3[nH]c4ccc(O)cc4c3c(C)c2c1.[Cl-]
Mus musculus [1]
  ILS at 30 mg/kg: 8%
Mus musculus [2]
  Cures: 0

## COc1ccc2[nH]c3c(C)c4cc[n+](C5OCC(O)C(O)C5O)cc4c(C)c3c2c1.[Br-] (configuration not stated)
Mus musculus [1]
  ILS at 30 mg/kg: 56%
Mus musculus [2]
  Cures: 0

## Cc1c2cc[n+](C3OC(CO)C(O)C(O)C3O)cc2c(C)c2c1[nH]c1ccccc12.[Br-] (configuration not stated)
Mus musculus [7]
  ILS at 40 mg/kg: 39%
Mus musculus [8]
  Cures: 0

## Cc1c2cc[n+](C3OC(C(N)=O)C(O)C(O)C3O)cc2c(C)c2c1[nH]c1ccc(O)cc12.[Br-] (configuration not stated)
Mus musculus [9]
  Cures: 0
Mus musculus [10]
  ILS at 5 mg/kg: 49%

## Cc1c2cc[n+](C3CC(O)C(CO)O3)cc2c(C)c2c1[nH]c1ccc(O)cc12.[Cl-] (configuration not stated)
Mus musculus [3]
  Cures: 2
Mus musculus [4]
  ILS at 10 mg/kg: > 390%

## CC(=O)[O-].Cc1c2cc[n+](C3OC(C)C(O)C(O)C3O)cc2c(C)c2c1[nH]c1ccc(O)cc12 (configuration not stated)
Mus musculus [1]
  ILS at 30 mg/kg: > 615%
Mus musculus [2]
  Cures: 3

## COc1ccc2[nH]c3c(C)c4cc[n+](C5OC(CO)C(O)C(O)C5O)cc4c(C)c3c2c1.[Br-] (configuration not stated)
Mus musculus [3]
  Cures: 0
Mus musculus [4]
  ILS at 10 mg/kg: 14%

## Cc1c2cc[n+]([C@@H]3OC[C@@H](O)[C@@H](O)[C@H]3O)cc2c(C)c2c1[nH]c1ccc(O)cc12.[Br-]
Mus musculus [3]
  Cures: 2
Mus musculus [4]
  ILS at 10 mg/kg: > 396%

## Cc1c2cc[n+]([C@H]3O[C@@H](CO)[C@H](O)[C@@H]3O)cc2c(C)c2c1[nH]c1ccc(O)cc12.[Br-]
Mus musculus [3]
  Cures: 2
Mus musculus [4]
  ILS at 10 mg/kg: > 391%

## Cc1c2cc[n+]([C@@H]3O[C@H](CO)[C@H](O)[C@H](O)[C@H]3O)cc2c(C)c2c1[nH]c1ccc(O)cc12.[Br-]
Mus musculus [5]
  Cures: 4
Mus musculus [6]
  ILS at 20 mg/kg: > 729%

## COc1ccc2[nH]c3c(C)c4cc[n+](C5O[C@@H](CO)[C@H](O)[C@@H]5O)cc4c(C)c3c2c1.[Br-] (some centres not stated)
Mus musculus [1]
  ILS at 30 mg/kg: 76%
Mus musculus [2]
  Cures: 0

## Cc1c2cc[n+](C3OC[C@@H](O)[C@H]3O)cc2c(C)c2c1[nH]c1ccc(O)cc12.[Cl-] (some centres not stated)
Mus musculus [9]
  Cures: 0
Mus musculus [10]
  ILS at 5 mg/kg: 122%

## Cc1c2cc[n+](C3O[C@@H](CO)[C@H](O)[C@@H]3O)cc2c(C)c2c1[nH]c1ccccc12.[Br-] (some centres not stated)
Mus musculus [5]
  Cures: 0
Mus musculus [6]
  ILS at 20 mg/kg: 80%

## Cc1c2cc[n+]([C@@H]3O[C@H](CO)[C@H](O)[C@@H]3O)cc2c(C)c2c1[nH]c1ccc(O)cc12.[Cl-] (stereo in doubt; 43b)
Mus musculus [3]
  Cures: 3
Mus musculus [4]
  ILS: >552%

## Cc1c2cc[n+]([C@@H]3OC[C@@H](O)[C@@H](O)[C@H]3O)cc2c(C)c2c1[nH]c1ccc(O)cc12.[Br-] (stereo in doubt; 48a)
Mus musculus [1]
  ILS: 112%
Mus musculus [2]; 30 mg/kg
  Cures: 0

## Cc1c2cc[n+]([C@@H]3OC[C@@H](O)[C@@H](O)[C@H]3O)cc2c(C)c2c1[nH]c1ccc(O)cc12.[Br-] (stereo in doubt; 48b)
Mus musculus [1]
  ILS: >944%
Mus musculus [2]; 30 mg/kg
  Cures: 6

## Cc1c2cc[n+]([C@@H]3OC[C@@H](O)[C@@H](O)[C@H]3O)cc2c(C)c2c1[nH]c1ccc(O)cc12.[Br-] (stereo in doubt; 50a)
Mus musculus [1]
  ILS: >857%
Mus musculus [2]; 30 mg/kg
  Cures: 5

## Cc1c2cc[n+]([C@H]3O[C@@H](C)[C@@H](O)[C@@H](O)[C@@H]3O)cc2c(C)c2c1[nH]c1ccc(O)cc12.[Br-] (stereo in doubt; 53b)
Mus musculus [1]
  ILS: >583%
Mus musculus [2]; 30 mg/kg
  Cures: 3

## Cc1c2cc[n+]([C@H]3O[C@@H](CO)[C@H](O)[C@@H](O)[C@@H]3O)cc2c(C)c2c1[nH]c1ccc(O)cc12.[Br-] (stereo in doubt; 63a)
Mus musculus [4]
  ILS: 52%

## Cc1c2cc[n+]([C@H]3O[C@@H](CO)[C@H](O)[C@@H](O)[C@@H]3O)cc2c(C)c2c1[nH]c1ccc(O)cc12.[Br-] (stereo in doubt; 63b)
Mus musculus [9]; 5 mg/kg
  Cures: 0
Mus musculus [10]
  ILS: 58%

## Cc1c2cc[n+]([C@H]3O[C@@H](CO)[C@H](O)[C@@H](O)[C@@H]3O)cc2c(C)c2c1[nH]c1ccc(O)cc12.[Br-] (stereo in doubt; 64a)
Mus musculus [3]; 10 mg/kg
  Cures: 0
Mus musculus [4]
  ILS: 88%

## Cc1c2cc[n+]([C@H]3O[C@@H](CO)[C@H](O)[C@@H](O)[C@@H]3O)cc2c(C)c2c1[nH]c1ccc(O)cc12.[Br-] (stereo in doubt; 64b)
Mus musculus [9]; 5 mg/kg
  Cures: 2
Mus musculus [10]
  ILS: >362%

## Cc1c2cc[n+]([C@H]3O[C@@H](CO)[C@H](O)[C@@H](O)[C@@H]3O)cc2c(C)c2c1[nH]c1ccc(O)cc12.[Br-] (stereo in doubt; 65)
Mus musculus [3]; 10 mg/kg
  Cures: 1
Mus musculus [4]
  ILS: >212%
